From ChEMBL document CHEMBL2150909, “Imidazo[1,2-a]pyridines: orally active positive allosteric modulators of the metabotropic glutamate 2 receptor” (J Med Chem, 2012)
pEC50: −log10 of the molar value. Each block holds one compound with its values, some of them ahead of it.

Tests used:
[1] = target: T1, Metabotropic glutamate receptor 2 (Homo sapiens, UniProt Q14416); assay: Agonist activity at human mGlu 2 expressed in CHO cells by PAM assay relative to glutamate; type: functional, cell-based
How it was run: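 The assay measured [35S]GTPγS binding to membranes from CHO cells expressing human mGluR2. Cells were butyrate-stimulated (5 mM, 24 h) before membranes were prepared. Membranes were preincubated for 30 min at 30 °C in HEPES pH 7.4 buffer (NaCl, MgCl2, 50 μM GDP) with compound (0.3 nM–50 μM, 11 concentrations) plus EC25 glutamate. [35S]GTPγS (0.1 nM final) was then added for 30 min at 30 °C. Bound label was collected by filtration and counted. Runs were done at least in triplicate with duplicate points, and a four-parameter logistic fit gave the values.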
Target sequence in this assay (Q14416 19-872 limits assumed): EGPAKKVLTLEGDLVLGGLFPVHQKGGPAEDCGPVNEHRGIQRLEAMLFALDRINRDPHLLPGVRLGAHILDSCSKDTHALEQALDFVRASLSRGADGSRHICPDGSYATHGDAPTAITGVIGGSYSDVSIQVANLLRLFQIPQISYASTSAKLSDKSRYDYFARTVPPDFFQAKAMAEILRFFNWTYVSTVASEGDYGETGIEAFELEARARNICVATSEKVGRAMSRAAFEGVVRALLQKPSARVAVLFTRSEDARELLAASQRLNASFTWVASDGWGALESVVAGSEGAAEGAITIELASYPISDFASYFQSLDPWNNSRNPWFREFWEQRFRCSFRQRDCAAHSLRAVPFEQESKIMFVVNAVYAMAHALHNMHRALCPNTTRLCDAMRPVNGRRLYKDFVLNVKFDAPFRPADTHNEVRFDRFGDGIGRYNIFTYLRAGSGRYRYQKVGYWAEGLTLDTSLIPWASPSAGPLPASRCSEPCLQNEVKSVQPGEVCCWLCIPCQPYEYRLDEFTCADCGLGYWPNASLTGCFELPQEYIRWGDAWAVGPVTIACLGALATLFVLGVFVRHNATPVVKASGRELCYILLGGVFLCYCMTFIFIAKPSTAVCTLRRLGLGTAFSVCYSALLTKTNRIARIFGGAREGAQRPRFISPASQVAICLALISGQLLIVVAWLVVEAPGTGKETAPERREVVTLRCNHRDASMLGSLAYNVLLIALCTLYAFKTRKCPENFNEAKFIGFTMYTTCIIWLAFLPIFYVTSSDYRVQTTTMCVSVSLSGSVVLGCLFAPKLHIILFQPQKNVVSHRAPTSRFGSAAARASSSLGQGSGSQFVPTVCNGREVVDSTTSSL

[2] = Metabolic stability of human liver microsomes assessed as compound metabolized at 5 uM after 15 mins; type: ADME, Microsome; conditions: read-out: Drug metabolism
How it was run: (§1)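 Test compound at 5 μM incubated 15 min with rat or human liver microsomes; read-out is percent of compound metabolized.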

[3] = Half life in Sprague-Dawley rat at 10 mg/kg, po and 2.5 mg/kg, iv; type: ADME, organism-based; conditions: in vivo
How it was run: (§2)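 Rat PK: compounds formulated in 20% HP-β-CD at pH 4 and given orally and intravenously. Values are geometric means of at least two runs ± SEM.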

[4] = AUC (0 to infinity) in Sprague-Dawley rat at 10 mg/kg, po and 2.5 mg/kg, iv; type: ADME, organism-based; conditions: plasma; how it was run: as §2
[5] = Metabolic stability of Sprague-Dawley rat liver microsomes assessed as compound metabolized at 5 uM after 15 mins; type: ADME, Microsome; conditions: read-out: Drug metabolism; how it was run: as §1
[6] = Clearance in Sprague-Dawley rat at 10 mg/kg, po and 2.5 mg/kg, iv; type: ADME, organism-based; conditions: in vivo
[7] = target: T1, Metabotropic glutamate receptor 2; assay: Agonist activity at human mGlu 2 expressed in CHO cells assessed as [35S]GTPgammaS binding by liquid scintillation analysis; type: functional, cell-based
How it was run: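 Membranes from butyrate-stimulated (5 mM, 24 h) CHO cells expressing human mGlu2. Preincubated 30 min at 30 °C in HEPES pH 7.4 with NaCl, MgCl2, 50 μM GDP and saponin; modulator 0.3 nM–50 μM, no added glutamate. [35S]GTPγS 0.1 nM final, 30 min at 30 °C, filtered, scintillation counted. Nonspecific binding defined with cold GTP; 11 concentrations in duplicate, ≥3 curves.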
Target sequence in this assay (Q14416 whole entry): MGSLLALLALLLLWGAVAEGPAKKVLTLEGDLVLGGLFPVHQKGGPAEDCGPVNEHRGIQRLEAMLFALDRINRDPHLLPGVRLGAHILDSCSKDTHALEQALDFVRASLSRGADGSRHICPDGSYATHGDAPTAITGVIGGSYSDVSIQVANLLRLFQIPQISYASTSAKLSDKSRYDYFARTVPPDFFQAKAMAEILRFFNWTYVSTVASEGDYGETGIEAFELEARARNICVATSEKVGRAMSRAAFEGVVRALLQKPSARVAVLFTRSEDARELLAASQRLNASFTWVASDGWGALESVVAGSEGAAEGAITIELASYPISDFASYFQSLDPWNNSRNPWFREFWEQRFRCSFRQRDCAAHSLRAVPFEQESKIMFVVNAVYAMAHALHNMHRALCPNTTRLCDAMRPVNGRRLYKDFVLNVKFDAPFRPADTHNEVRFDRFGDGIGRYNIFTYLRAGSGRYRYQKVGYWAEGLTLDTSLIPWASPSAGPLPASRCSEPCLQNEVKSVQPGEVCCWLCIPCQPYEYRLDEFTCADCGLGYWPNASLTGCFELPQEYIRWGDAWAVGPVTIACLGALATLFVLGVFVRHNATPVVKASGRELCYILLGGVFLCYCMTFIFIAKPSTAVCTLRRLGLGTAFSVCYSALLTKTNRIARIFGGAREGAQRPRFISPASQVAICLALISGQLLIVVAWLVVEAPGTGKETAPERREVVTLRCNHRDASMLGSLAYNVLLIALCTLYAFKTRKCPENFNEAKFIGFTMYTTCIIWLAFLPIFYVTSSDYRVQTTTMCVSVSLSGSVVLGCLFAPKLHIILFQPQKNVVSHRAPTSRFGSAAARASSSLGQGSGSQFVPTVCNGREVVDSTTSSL

[8] = Ratio of drug level in brain to plasma of SPF Swiss mouse at 10 mg/kg, sc after 2 hrs; type: ADME, organism-based; set-up: dose 10 mg/kg, route subcutaneous; conditions: read-out: BPR
How it was run: (§3)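 Male Swiss SPF mice, single subcutaneous dose of 10 mg/kg in 20% HP-β-CD at pH 4. Brain levels (ng/g) and plasma levels (ng/mL) measured at the stated time after dosing; brain-to-plasma ratio taken from these. Geometric mean of at least two runs ± SEM.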

[9] = Cmax in Sprague-Dawley rat at 10 mg/kg, po and 2.5 mg/kg, iv; type: ADME, organism-based; conditions: in vivo; how it was run: as §2
[10] = Drug uptake in SPF Swiss mouse brain at 10 mg/kg, sc after 1 hr; type: ADME, organism-based; set-up: dose 10 mg/kg, route subcutaneous; conditions: read-out: Drug uptake
How it was run: (§4)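 Male Swiss SPF mice dosed subcutaneously at 10 mg/kg in 20% HP-β-CD, pH 4. Brain levels measured in ng/g and plasma levels in ng/mL at the stated time, with brain/plasma ratio; geometric mean of at least two runs ± SEM.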

[11] = Drug uptake in SPF Swiss mouse brain at 10 mg/kg, sc after 2 hrs; type: ADME, organism-based; set-up: dose 10 mg/kg, route subcutaneous; conditions: read-out: Drug uptake; how it was run: as §4
[12] = Ratio of drug level in brain to plasma of SPF Swiss mouse at 10 mg/kg, sc after 1 hr; type: ADME, organism-based; set-up: dose 10 mg/kg, route subcutaneous; conditions: read-out: BPR; how it was run: as §3
[13] = Plasma concentration in SPF Swiss mouse at 10 mg/kg, sc after 2 hrs; type: ADME, organism-based; set-up: dose 10 mg/kg, route subcutaneous; how it was run: as §4
[14] = Tmax in Sprague-Dawley rat at 10 mg/kg, po and 2.5 mg/kg, iv; type: ADME, organism-based; conditions: in vivo; how it was run: as §2
[15] = Oral bioavailability in Sprague-Dawley rat at 10 mg/kg; type: ADME, organism-based; conditions: in vivo
How it was run: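 Male Sprague-Dawley rats given 10 mg/kg orally and/or 1.25 mg/kg intravenously; compound formulated in 20% HP-β-CD at pH 4. Cmax, tmax, AUC0−inf, t1/2, clearance and oral bioavailability F derived from plasma levels; geometric mean of at least two runs ± SEM.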

[16] = Plasma concentration in SPF Swiss mouse at 10 mg/kg, sc after 1 hr; type: ADME, organism-based; set-up: dose 10 mg/kg, route subcutaneous; how it was run: as §4
[17] = Plasma concentration in Sprague-Dawley rat at 10 mg/kg, sc after 4 hrs; type: ADME, organism-based; set-up: dose 10 mg/kg, route subcutaneous
How it was run: (§5)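 Male Sprague−Dawley rats given 10 mg/kg subcutaneously, vehicle 20% HP-β-CD at pH 4. Plasma (ng/mL) and brain (ng/g) drug levels determined at the listed post-dose time; B/P ratio derived from them. Values are geometric means of at least two runs ± SEM.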

[18] = Ratio of drug level in brain to plasma of Sprague-Dawley rat at 10 mg/kg, sc after 4 hrs; type: ADME, organism-based; set-up: dose 10 mg/kg, route subcutaneous; conditions: brain and plasma, read-out: BPR; how it was run: as §5
[19] = Ratio of drug level in brain to plasma of Sprague-Dawley rat at 10 mg/kg, sc after 2 hrs; type: ADME, organism-based; set-up: dose 10 mg/kg, route subcutaneous; conditions: read-out: BPR; how it was run: as §5
[20] = Drug uptake in Sprague-Dawley rat brain at 10 mg/kg, sc after 1 hr; type: ADME, organism-based; set-up: dose 10 mg/kg, route subcutaneous; conditions: read-out: Drug uptake
How it was run: (§6)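 Brain exposure in male Sprague-Dawley rats after a 10 mg/kg subcutaneous dose, vehicle 20% HP-β-CD at pH 4. Brain level measured in ng/g alongside plasma in ng/mL; geometric mean of at least two runs ± SEM.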

[21] = Plasma concentration in Sprague-Dawley rat at 10 mg/kg, sc after 1 hr; type: ADME, organism-based; set-up: dose 10 mg/kg, route subcutaneous; how it was run: as §5
[22] = Ratio of drug level in brain to plasma of Sprague-Dawley rat at 10 mg/kg, sc after 1 hr; type: ADME, organism-based; set-up: dose 10 mg/kg, route subcutaneous; conditions: read-out: BPR; how it was run: as §5
[23] = Drug uptake in Sprague-Dawley rat brain at 10 mg/kg, sc after 4 hrs; type: ADME, organism-based; set-up: dose 10 mg/kg, route subcutaneous; conditions: read-out: Drug uptake; how it was run: as §6
[24] = Plasma concentration in Sprague-Dawley rat at 10 mg/kg, sc after 2 hrs; type: ADME, organism-based; set-up: dose 10 mg/kg, route subcutaneous; how it was run: as §5
[25] = Drug uptake in Sprague-Dawley rat brain at 10 mg/kg, sc after 2 hrs; type: ADME, organism-based; set-up: dose 10 mg/kg, route subcutaneous; conditions: read-out: Drug uptake; how it was run: as §6

Emax [1]: 167%
SMILES: N#Cc1c(-c2ccc(N3CCOCC3)c(Cl)c2)ccn2c(CC(F)(F)F)cnc12

metabolised at 0.25 h, 5 µM [2]: 23%
half-life [3]: 55.2 min
AUC(0-inf) [4]: 281 ng·h/mL
metabolised at 0.25 h, 5 µM [5]: 28%
clearance [6]: 83.3 mL/min/kg
pEC50 [7]: 6.30
Kp at 2 h [8]: 0.5
Emax [1]: 442%
Cmax [9]: 216 ng/mL
concentration at 1 h [10]: 704 ng/g
concentration at 2 h [11]: 50 ng/g
Kp at 1 h [12]: 0.8
concentration at 2 h [13]: 95 ng/mL
Tmax [14]: 30 min
bioavailability [15]: 15%
concentration at 1 h [16]: 932 ng/mL
SMILES: N#Cc1c(-c2ccc3c(ccn3C3CCOCC3)c2)ccn2c(CC(F)(F)F)cnc12

Emax [1]: 105%
SMILES: N#Cc1c(-c2ccc3c(c2)OCCNC3)ccn2c(CC(F)(F)F)cnc12

metabolised at 0.25 h, 5 µM [2]: 21%
metabolised at 0.25 h, 5 µM [5]: 36%
Emax [1]: 307%
SMILES: N#Cc1c(-c2ccc(NC3CCOCC3)c(Cl)c2)ccn2c(CC(F)(F)F)cnc12

metabolised at 0.25 h, 5 µM [2]: 16%
metabolised at 0.25 h, 5 µM [5]: 15%
concentration at 4 h [17]: 708 ng/mL
Kp at 4 h [18]: 0.7
Kp at 2 h [19]: 1
concentration at 1 h [20]: 1000 ng/g
pEC50 [7]: 6.82
concentration at 1 h [21]: 2140 ng/mL
Kp at 1 h [22]: 0.5
concentration at 4 h [23]: 485 ng/g
Emax [1]: 293%
concentration at 2 h [24]: 1280 ng/mL
concentration at 2 h [25]: 1220 ng/g
SMILES: O[C@H]1CC[C@H](Nc2ccc(-c3ccn4c(CC(F)(F)F)cnc4c3Cl)cc2Cl)CC1

metabolised at 0.25 h, 5 µM [2]: 29%
metabolised at 0.25 h, 5 µM [5]: 50%
pEC50 [7]: 6.21
Emax [1]: 173%
SMILES: N#Cc1c(-c2ccc(OC3CCOCC3)c(Cl)c2)ccn2c(CC(F)(F)F)cnc12

metabolised at 0.25 h, 5 µM [2]: 19%
metabolised at 0.25 h, 5 µM [5]: 74%
Emax [1]: 200%
SMILES: N#Cc1c(-c2cc(Cl)c3c(ccn3CC3CC3)c2)ccn2c(CC(F)(F)F)cnc12
